Measurements reported in ChEMBL document CHEMBL2429733, “Meroterpenoids with diverse ring systems from the sponge-associated fungus Alternaria sp. JJY-32” (J Nat Prod, 2013).
Where a name gives a salt, the structure may show the parent alone. Active and inactive are the calls of the source. The rule behind the calls is not given here.

Legend:
HL-60 = test: Cytotoxicity against human HL60 cells; type: functional, cell-based
Summary of the method: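 Growth of human tumour cells measured by the MTT or SRB method, with adriamycin as the positive control.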

[1] = Inhibition of LPS-induced NF-kappaB (unknown origin) activation transfected in mouse RAW264.7 cells preincubated for 2 hrs followed by LPS challenge measured after 4 hrs by luciferase reporter gene assay; type: cell-based
Summary of the method: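 RAW264.7 cells were seeded at 2.5 × 10^5 per well and held at 37 °C for 24 h. They were then transiently transfected with pNF-κB-Luc plasmid (0.5 μg/well) using lipofectamine 2000. After 24 h, compounds were added for 2 h, then LPS (0.1 μg/mL) for a further 4 h. Read-out was Steady-Glo luciferase, with PDTC as the positive control, and IC50 was derived.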

A549 = test: Cytotoxicity against human A549 cells

| IC50 [1] [µM] | SMILES | Activity (HL-60) | IC50 (HL-60) [nM] | IC50 (A549) [nM] |
| --- | --- | --- | --- | --- |
| 45 | COc1ccc(O)c(C/C=C(\C)CC/C=C(\C)CC[C@@H](O)C(C)(C)O)c1O [(+)-MONOCYCLOALTERNARENE A] | inactive | – | – |
| 76 | CO[C@@H]1C[C@H](O)C2=C(C[C@H]3[C@H](C(C)(O)CCC=C(C)C)CC[C@@]3(C)O2)C1=O (stereo partly drawn) [TRICYCLOALTERNARENE B] | inactive | – | – |
| 47 | C/C(=C\Cc1cc(C(=O)O)cc(O)c1O)CC/C=C(\C)CC[C@@H](O)C(C)(C)O [(+)-MONOCYCLOALTERNARENE B] | inactive | – | – |
| – | COc1cccc2c1C(=O)c1c(O)c3c(c(O)c1C2=O)C[C@@](O)(C(=O)CO)C[C@@H]3O[C@H]1C[C@H](N)[C@H](O)[C@H](C)O1 [DOXORUBICIN] | – | 90 | 350 |
| 85 | C/C(=C\CC[C@](C)(O)[C@@H]1CC2=C(CC[C@@H](O)C2=O)O1)CC/C=C(\C)C(=O)O | inactive | – | – |
| 52 | CC(C)=CCC[C@H](C)[C@@H]1CC[C@](C)(O)[C@]12CC1=C(O2)[C@H](O)CCC1=O [TRICYCLOALTERNARENE A] | inactive | – | – |
| 70 | C/C(=C\CC[C@](C)(O)[C@@H]1CC2=C(CC[C@@H](O)C2=O)O1)CC[C@@H](O)C(C)(C)O | inactive | – | – |
| > 100 | C/C(=C\CC[C@]1(C)OC2=C(C[C@@H]1O)C(=O)[C@H](O)CC2)CC/C=C(\C)C(=O)O | inactive | – | – |
| 67 | C/C(=C\CC[C@](C)(O)[C@@H]1CC2=C(O1)[C@H](O)CCC2=O)CC/C=C(\C)C(=O)O | inactive | – | – |
| 50 | C/C(=C\CC[C@@H](C)C1=CC[C@@]2(C)OC3=C(C[C@@H]12)C(=O)[C@H](O)CC3)CO | inactive | – | – |
| 39 | C/C(C=O)=C\CC[C@@H](C)C1=CC[C@@]2(C)OC3=C(C[C@@H]12)C(=O)[C@H](O)CC3 | inactive | – | – |
| 75 | CC(C)=CCCC(C)(O)[C@@H]1CC[C@@]2(C)OC3=C(C[C@@H]12)C(=O)CC[C@H]3O (stereo partly drawn) [TRICYCLOALTERNARENE C] | inactive | – | – |
| 58 | CO[C@@H]1C[C@H](O)C(O)=C(C/C=C(\C)CC/C=C(\C)CC/C=C(\C)C(=O)O)C1=O | inactive | – | – |
| 62 | CC(C)=CCC[C@](C)(O)[C@H](O)CC[C@](C)(O)[C@@H]1CC2=C(CC[C@@H](O)C2=O)O1 | inactive | – | – |
| 42 | CO[C@@H]1C[C@H](O)C(O)=C(C/C=C(\C)CC/C=C(\C)CCCC(C)C(=O)O)C1=O (stereo partly drawn) | inactive | – | – |
| > 100 | C/C(=C\CC[C@]1(C)OC2=C(C[C@@H]1O)C(=O)CC[C@H]2O)CC/C=C(\C)C(=O)O | inactive | – | – |

| SMILES | IC50 [1] [µM] | Activity (HL-60) | IC50 (HL-60) [nM] | IC50 (A549) [nM] |
| --- | --- | --- | --- | --- |
| S=C(S)N1CCCC1 [PYRROLIDINE DITHIOCARBAMIC ACID, AMMONIUM SALT] | 3 | – | – | – |
